Measured values reported in ChEMBL document CHEMBL5712918, “Targeting methyltransferase PRMT5 retards the carcinogenesis and metastasis of HNSCC via epigenetically inhibiting Twist1 transcription” (Neoplasia, 2020).
Calls of active or inactive are those of the source. The rule behind the calls is not given here.

Experiments:
[1] = target: Protein arginine N-methyltransferase 5 (Homo sapiens) (UniProt O14744); experiment: Inhibition of PRMT5 in human HSC-6 cells assessed as reduction in Twist1 protein expression at 10 uM incubated for 4 days by western blot analysis; type: cell-based; settings: time 4.0 day
Outline: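 HSC6 or SCC25 cells treated with 10 μM for 4 days. E-cadherin, N-cadherin and Twist1 proteins detected by immunoblot.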

[2] = Toxicity in BALB/c nude mouse xenografted with human tongue squamous carcinoma cells assessed as effect on kidney morphology at 30 mg/kg; type: organism-based; settings: in vivo
[3] = Toxicity in BALB/c nude mouse xenografted with human HSC6 cells assessed as effect on liver morphology at 15 to 30 mg/kg; type: organism-based; settings: in vivo, dose 15-30 mg/kg
Outline: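 Subcutaneous xenograft in 4-week-old BALB/c nude mice given 6 × 10^7 HSC6 cells into the back. Groups were control, 15 mg/kg and 30 mg/kg. Body weight was monitored and major organs were examined for toxicity.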

HSC-6 [4] = experiment: Antitumor activity against human HSC-6 cells xenografted in BALB/c nude mouse model of orthotopic tumor assessed as as reduction in distant metastasis in lung at 30 mg/kg by H and E analysis; type: functional, organism-based
[5] = Toxicity in BALB/c nude mouse xenografted with human HSC6 cells of orthotopic tumor assessed as effect on body weight at 30 mg/kg; type: organism-based; settings: in vivo
Outline: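 Orthotopic model: 5 × 10^5 HSC6 cells injected submucosally into the tongue of 4-week-old BALB/c nude mice. Control vs 30 mg/kg (n = 12 each). Body weight was followed, and cervical lymph nodes were stained with pan-cytokeratin.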

HSC-6 [6] = experiment: Antitumor activity against human HSC-6 cells xenografted in BALB/c nude mouse assessed as as reduction in lymphnode metastasis at 30 mg/kg by H and E analysis; type: functional, organism-based
Rattus norvegicus [7] = experiment: Antitumor activity against 4-Nitroquinoline-1-Oxide induced cancer Sprague-Dawley rat carcinogenic model assessed as cancer area of tongue tissue at 30 mg/kg, iv administered on week 12 and measured on week 22 (reference value: 80%); type: functional; settings: time 10 weeks
HSC-6 [8] = experiment: Antiproliferative activity against human HSC-6 cells assessed as reduction in colony formation at 0.5 to 5 uM after 10 to 14 days […]; type: functional, cell-based; settings: dose 0.5-5 µM, time 10-14 day
Outline: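 Colony formation: cells dispersed to single cells and seeded at 500 cells/well in 6-well plates. Grown 10–14 days until macroscopic clones appeared, then formaldehyde-fixed and crystal violet-stained. Clone formation rate from clones counted by eye.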

[9] = target: Protein arginine N-methyltransferase 5 (Homo sapiens) (UniProt O14744); experiment: Inhibition of PRMT5 in human HSC-6 cells assessed as reduction in Twist1 mRNA expression at 10 uM incubated for 4 days by RT-qPCR analysis; type: cell-based; settings: time 4.0 day
Outline: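 HSC6 or SCC25 cells exposed to 10 μM for 4 days. Twist1 mRNA measured by quantitative RT-PCR. Mean ± SD of three independent experiments, Student's t test.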

SCC-25 [10] = experiment: Antiproliferative activity against human SCC-25 cells assessed as reduction in cell vaibility at 1 to 10 uM by CCK-8 assay; type: functional, cell-based; settings: dose 1-10 µM
Outline: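 Proliferation of HSC6 and SCC25 cells read by CCK-8 conversion. Mean ± SD of three independent experiments, Student's t test.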

HSC-6 [11] = experiment: Anti-invasive activity against human HSC-6 cells assessed as reduction in cell invasion after 48 hrs incubated for 48 hrs by transwell assay; type: functional, cell-based
SCC-25 [12] = experiment: Antimigratory activity against human SCC-25 cells assessed as reduction in cell invasion after 48 hrs incubated for 48 hrs by transwell assay; type: functional, cell-based
Rattus norvegicus [13] = experiment: Antitumor activity against 4-Nitroquinoline-1-Oxide induced cancer Sprague-Dawley rat carcinogenic model assessed as reduction in lesion area of tongue tissue at 30 mg/kg, iv administered on week 12 and measured on week 22; type: functional, organism-based; settings: time 10.0 weeks
HSC-6 [14] = experiment: Antitumor activity against human HSC-6 cells xenografted in BALB/c nude mouse model of orthotopic tumor assessed as reduction in lymphnode metastasis at 30 mg/kg by immunohistochemistry analysis; type: functional, organism-based
Outline: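 Orthotopic model: 5 × 10^5 HSC6 cells injected submucosally into the tongue of 4-week-old BALB/c nude mice, vehicle or 30 mg/kg (n = 12 each). Cervical lymph node metastasis detected by IHC with pan-cytokeratin antibody 1:400. Metastasis rates compared by Fisher's exact test.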

HSC-6 [15] = experiment: Antitumor activity against human HSC-6 cells xenografted in BALB/c nude mouse assessed as reduction in Ki67-positive tumor cell at 15 to 30 mg/kg by immunohistochemistry analysis; type: functional, organism-based; settings: dose 15-30 mg/kg
Outline: (§1)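 HSC6 subcutaneous xenograft: 6 × 10^7 cells into the back of 4-week-old BALB/c nude mice, dosed at 15 or 30 mg/kg. IHC with Ki67 1:400 or Twist1 1:250. Percent positive cells from 5 random fields per sample. Student's t test; Twist1 groups n = 6/6.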

[16] = Toxicity in BALB/c nude mouse xenografted with human squamous carcinoma cells assessed as effect on body weight at 30 mg/kg; type: organism-based; settings: in vivo
HSC-6 [17] = experiment: Antitumor activity against human HSC-6 cells xenografted in BALB/c nude mouse assessed as reduction in number of Twist1 positive cells at 30 mg/kg by IHC staining; type: functional, organism-based; outline: as §1
Rattus norvegicus [18] = experiment: Antitumor activity against 4-Nitroquinoline-1-Oxide induced cancer Sprague-Dawley rat carcinogenic model assessed as reduction in number of Twist1 positive cells at 30 mg/kg, iv administered on week 12 and measured on week 22 by IHC assay; type: functional, organism-based; settings: time 10.0 weeks
Outline: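 4NQO-induced SD rat tongue lesions (0.002% 4NQO in drinking water for 12 weeks; tail-vein 30 mg/kg from week 12; killed at week 22). IHC with Twist1 antibody 1:250. Percentage of positive cells from 5 random fields per sample. Groups n = 11/6, mean ± SD, Student's t test.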

[19] = target: Protein arginine N-methyltransferase 5 (Homo sapiens) (UniProt O14744); experiment: Inhibition of PRMT5 in human HSC-6 cells over expressing Twist1 assessed as increase in N-cadherin protein level at 10 uM incubated for 4 days by immunoblot analysis; type: cell-based; settings: time 4.0 day
Outline: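 HSC6 cells stably overexpressing Flag-Twist1, with or without 10 μM for 4 days. Twist1, N-cadherin and E-cadherin proteins detected by immunoblot.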

SCC-25 [20] = experiment: Antimigratory activity against human SCC-25 cells assessed as reduction in cell migration at 10 uM for 4 days by transwell assay; type: functional, cell-based; settings: time 4.0 day
Outline: (§2)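 Transwell migration and invasion with 8-μm pore inserts. HSC6 or SCC25 cells, including lines stably overexpressing Flag-Twist1, treated at 10 μM for 4 days. Mean ± SD of three independent experiments, one-way ANOVA.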

HSC-6 [21] = experiment: Anti-invasive activity against human HSC-6 cells assessed as reduction in cell invasion at 10 uM for 4 days by transwell assay; type: functional, cell-based; settings: time 4.0 day; outline: as §2
SCC-25 [22] = experiment: Anti-invasive activity against human SCC-25 cells assessed as reduction in cell invasion at 10 uM for 4 days by transwell assay; type: functional, cell-based; settings: time 4.0 day; outline: as §2
HSC-6 [23] = experiment: Antitumor activity against human HSC-6 cells xenografted in BALB/c nude mouse assessed as reduction in tumor volume at 15 to 30 mg/kg; settings: dose 15-30 mg/kg
[24] = target: Protein arginine N-methyltransferase 5 (Homo sapiens) (UniProt O14744); experiment: Inhibition of PRMT5 in human HSC-6 cells assessed as increase in E-cadherin protein expression level at 10 uM incubated for 4 days by western blot analysis; settings: time 4.0 day

Sequence of Protein arginine N-methyltransferase 5 (Homo sapiens) (O14744 whole entry): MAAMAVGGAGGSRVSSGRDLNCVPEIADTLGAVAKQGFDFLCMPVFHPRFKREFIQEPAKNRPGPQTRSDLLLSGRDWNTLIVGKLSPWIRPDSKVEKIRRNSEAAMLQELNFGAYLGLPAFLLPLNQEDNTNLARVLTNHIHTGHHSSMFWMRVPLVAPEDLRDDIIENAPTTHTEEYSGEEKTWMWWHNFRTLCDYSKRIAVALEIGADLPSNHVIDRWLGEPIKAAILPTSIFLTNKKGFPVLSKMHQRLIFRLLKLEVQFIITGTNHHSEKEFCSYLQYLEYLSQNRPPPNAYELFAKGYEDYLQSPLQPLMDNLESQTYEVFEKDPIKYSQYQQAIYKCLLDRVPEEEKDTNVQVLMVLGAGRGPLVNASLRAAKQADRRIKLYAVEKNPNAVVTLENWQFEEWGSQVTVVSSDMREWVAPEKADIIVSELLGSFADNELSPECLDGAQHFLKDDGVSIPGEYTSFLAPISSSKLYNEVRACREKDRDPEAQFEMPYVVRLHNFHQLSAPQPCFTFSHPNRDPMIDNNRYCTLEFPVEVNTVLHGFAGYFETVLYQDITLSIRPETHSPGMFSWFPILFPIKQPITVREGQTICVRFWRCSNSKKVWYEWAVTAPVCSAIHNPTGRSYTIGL

For O=C(NC[C@H](O)CN1CCc2ccccc2C1)c1cc(NC2COC2)ncn1, the inhibition [1] was “Active”, the Activity [2] was “Non-Toxic” and the Activity [3] was “Non-Toxic”. The Activity (HSC-6 [4]) was “Active”, the Activity [5] was “Non-Toxic” and the Activity (HSC-6 [6]) was “Active”. For the same compound, the Activity (Rattus norvegicus [7]) was 46.2%, the Activity (HSC-6 [8]) was “Active” and the inhibition [9] was “Active”. The Activity (SCC-25 [10]) was “Active”, the Activity (HSC-6 [11]) was “Active” and the Activity (SCC-25 [12]) was “Active”. For the same compound, the Activity (Rattus norvegicus [13]) was “Active”, the Activity (HSC-6 [14]) was “Active” and the Activity (HSC-6 [15]) was “Active”. The Activity [16] was “Non-Toxic”, the Activity (HSC-6 [17]) was “Active” and the Activity (Rattus norvegicus [18]) was “Active”. The inhibition [19] was “inactive”, the Activity (SCC-25 [20]) was “Active” and the Activity (HSC-6 [21]) was “Active”. For the same compound, the Activity (SCC-25 [22]) was “Active”, the Activity (HSC-6 [23]) was “Active” and the inhibition [24] was “Active”.
